Data taken from ChEMBL document CHEMBL5046302, “Identification and Evaluation of Brominated Carbazoles as a Novel Antibiotic Adjuvant Scaffold in MRSA” (2022).
Converted amounts (≈) assume the structure as drawn.

Key:
Type in all cases: functional
Staphylococcus aureus [1] = assay: Potentiation of oxacillin induced antibacterial activity against methicillin-resistant Staphylococcus aureus USA 100 assessed as fold change in oxacillin MIC at 50 uM after 18 hrs by CLSI protocol based broth microdilution assay
Staphylococcus aureus [2] = assay: Potentiation of ceftazidime induced antibacterial activity against methicillin-resistant Staphylococcus aureus COL assessed as fold change in ceftazidime MIC at 50 uM after 18 hrs by CLSI protocol based broth microdilution assay
Staphylococcus aureus [3] = assay: Antibacterial activity against methicillin-resistant Staphylococcus aureus ATCC 43300 assessed as inhibition of bacterial growth after 18 hrs by CLSI protocol based broth microdilution assay
In short: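 Broth microdilution MIC of carbazole alone vs MRSA ATCC 43300, tested up to 200 μM.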

Staphylococcus aureus [4] = assay: Potentiation of cefoxitin induced antibacterial activity against methicillin-resistant Staphylococcus aureus ATCC 43300 assessed as cefoxitin MIC at 50 uM after 18 hrs by CLSI protocol based broth microdilution assay
Staphylococcus aureus [5] = assay: Potentiation of methicillin induced antibacterial activity against methicillin-resistant Staphylococcus aureus COL assessed as fold change in methicillin MIC at 50 uM after 18 hrs by CLSI protocol based broth microdilution assay
Staphylococcus aureus [6] = assay: Potentiation of ampicillin induced antibacterial activity against methicillin-resistant Staphylococcus aureus USA300 assessed as ampicillin MIC at 50 uM after 18 hrs by CLSI protocol based broth microdilution assay
Staphylococcus aureus [7] = assay: Potentiation of methicillin induced antibacterial activity against methicillin-resistant Staphylococcus aureus COL assessed as methicillin MIC at 50 uM after 18 hrs by CLSI protocol based broth microdilution assay
Staphylococcus aureus [8] = assay: Potentiation of ceftazidime induced antibacterial activity against methicillin-resistant Staphylococcus aureus USA300 assessed as fold change in ceftazidime MIC at 50 uM after 18 hrs by CLSI protocol based broth microdilution assay
Staphylococcus aureus [9] = assay: Potentiation of cefoxitin induced antibacterial activity against methicillin-resistant Staphylococcus aureus USA100 assessed as cefoxitin MIC at 50 uM after 18 hrs by CLSI protocol based broth microdilution assay
Staphylococcus aureus [10] = assay: Potentiation of ceftazidime induced antibacterial activity against methicillin-resistant Staphylococcus aureus USA100 assessed as fold change in ceftazidime MIC at 50 uM after 18 hrs by CLSI protocol based broth microdilution assay
Staphylococcus aureus [11] = assay: Potentiation of ampicillin induced antibacterial activity against methicillin-resistant Staphylococcus aureus ATCC 43300 assessed as ampicillin MIC at 50 uM after 18 hrs by CLSI protocol based broth microdilution assay
Staphylococcus aureus [12] = assay: Potentiation of ceftazidime induced antibacterial activity against methicillin-resistant Staphylococcus aureus USA300 assessed as ceftazidime MIC at 50 uM after 18 hrs by CLSI protocol based broth microdilution assay
Staphylococcus aureus [13] = assay: Potentiation of cefoxitin induced antibacterial activity against methicillin-resistant Staphylococcus aureus COL assessed as cefoxitin MIC at 50 uM after 18 hrs by CLSI protocol based broth microdilution assay
Staphylococcus aureus [14] = assay: Potentiation of oxacillin induced antibacterial activity against methicillin-resistant Staphylococcus aureus COL assessed as fold change in oxacillin MIC at 50 uM after 18 hrs by CLSI protocol based broth microdilution assay
Staphylococcus aureus [15] = assay: Potentiation of methicillin induced antibacterial activity against methicillin-resistant Staphylococcus aureus ATCC 43300 assessed as methicillin MIC at 50 uM after 18 hrs by CLSI protocol based broth microdilution assay
Staphylococcus aureus [16] = assay: Potentiation of cefoxitin induced antibacterial activity against methicillin-resistant Staphylococcus aureus ATCC 43300 assessed as fold change in cefoxitin MIC at 50 uM after 18 hrs by CLSI protocol based broth microdilution assay
Staphylococcus aureus [17] = assay: Potentiation of methicillin induced antibacterial activity against methicillin-resistant Staphylococcus aureus USA300 assessed as fold change in methicillin MIC at 50 uM after 18 hrs by CLSI protocol based broth microdilution assay
Staphylococcus aureus [18] = assay: Potentiation of ceftazidime induced antibacterial activity against methicillin-resistant Staphylococcus aureus COL assessed as ceftazidime MIC at 50 uM after 18 hrs by CLSI protocol based broth microdilution assay
Staphylococcus aureus [19] = assay: Potentiation of ampicillin induced antibacterial activity against methicillin-resistant Staphylococcus aureus COL assessed as ampicillin MIC at 50 uM after 18 hrs by CLSI protocol based broth microdilution assay
Staphylococcus aureus [20] = assay: Potentiation of oxacillin induced antibacterial activity against methicillin-resistant Staphylococcus aureus USA300 assessed as oxacillin MIC at 50 uM after 18 hrs by CLSI protocol based broth microdilution assay
Staphylococcus aureus [21] = assay: Potentiation of oxacillin induced antibacterial activity against methicillin-resistant Staphylococcus aureus COL assessed as oxacillin MIC at 50 uM after 18 hrs by CLSI protocol based broth microdilution assay
Staphylococcus aureus [22] = assay: Potentiation of methicillin induced antibacterial activity against methicillin-resistant Staphylococcus aureus USA100 assessed as fold change in methicillin MIC at 50 uM after 18 hrs by CLSI protocol based broth microdilution assay
Staphylococcus aureus [23] = assay: Potentiation of oxacillin induced antibacterial activity against methicillin-resistant Staphylococcus aureus ATCC 43300 assessed as fold change in oxacillin MIC at 50 uM after 18 hrs by CLSI protocol based broth microdilution assay
Staphylococcus aureus [24] = assay: Potentiation of ceftazidime induced antibacterial activity against methicillin-resistant Staphylococcus aureus ATCC 43300 assessed as fold change in ceftazidime MIC at 50 uM after 18 hrs by CLSI protocol based broth microdilution assay
Staphylococcus aureus [25] = assay: Potentiation of cefoxitin induced antibacterial activity against methicillin-resistant Staphylococcus aureus USA300 assessed as fold change in cefoxitin MIC at 50 uM after 18 hrs by CLSI protocol based broth microdilution assay
Staphylococcus aureus [26] = assay: Potentiation of oxacillin induced antibacterial activity against methicillin-resistant Staphylococcus aureus ATCC 43300 assessed as oxacillin MIC at 50 uM after 18 hrs by CLSI protocol based broth microdilution assay
Staphylococcus aureus [27] = assay: Potentiation of methicillin induced antibacterial activity against methicillin-resistant Staphylococcus aureus USA100 assessed as methicillin MIC at 50 uM after 18 hrs by CLSI protocol based broth microdilution assay
Staphylococcus aureus [28] = assay: Potentiation of oxacillin induced antibacterial activity against methicillin-resistant Staphylococcus aureus USA100 assessed as oxacillin MIC at 50 uM after 18 hrs by CLSI protocol based broth microdilution assay
Staphylococcus aureus [29] = assay: Potentiation of ceftazidime induced antibacterial activity against methicillin-resistant Staphylococcus aureus ATCC 43300 assessed as ceftazidime MIC at 50 uM after 18 hrs by CLSI protocol based broth microdilution assay
Staphylococcus aureus [30] = assay: Potentiation of oxacillin induced antibacterial activity against methicillin-resistant Staphylococcus aureus USA300 assessed as fold change in oxacillin MIC at 50 uM after 18 hrs by CLSI protocol based broth microdilution assay
Staphylococcus aureus [31] = assay: Potentiation of ampicillin induced antibacterial activity against methicillin-resistant Staphylococcus aureus USA300 assessed as fold change in ampicillin MIC at 50 uM after 18 hrs by CLSI protocol based broth microdilution assay
Staphylococcus aureus [32] = assay: Potentiation of cefoxitin induced antibacterial activity against methicillin-resistant Staphylococcus aureus USA300 assessed as cefoxitin MIC at 50 uM after 18 hrs by CLSI protocol based broth microdilution assay
Staphylococcus aureus [33] = assay: Upregulation of pbp2 gene expression in methicillin-resistant Staphylococcus aureus ATCC 43300 assessed as fold change by RT-PCR method

Structure (SMILES)	fold change (FC) (Staphylococcus aureus [1])	fold change (FC) (Staphylococcus aureus [2])	MIC (Staphylococcus aureus [3])	MIC (Staphylococcus aureus [4])	fold change (FC) (Staphylococcus aureus [5])	MIC (Staphylococcus aureus [6])	MIC (Staphylococcus aureus [7])	fold change (FC) (Staphylococcus aureus [8])	MIC (Staphylococcus aureus [9])	fold change (FC) (Staphylococcus aureus [10])	MIC (Staphylococcus aureus [11])	MIC (Staphylococcus aureus [12])	MIC (Staphylococcus aureus [13])	fold change (FC) (Staphylococcus aureus [14])	MIC (Staphylococcus aureus [15])	fold change (FC) (Staphylococcus aureus [16])	fold change (FC) (Staphylococcus aureus [17])	MIC (Staphylococcus aureus [18])	MIC (Staphylococcus aureus [19])	MIC (Staphylococcus aureus [20])	further results
Brc1ccc2[nH]c3ccc(Br)cc3c2c1	4	1	> 200 µM	32 µg/mL	1	8 µg/mL	1020 µg/mL	1	64 µg/mL	4	16 µg/mL	256 µg/mL	512 µg/mL	4	2 µg/mL	2	4	1020 µg/mL	8 µg/mL	16 µg/mL	MIC (Staphylococcus aureus [21]): 128 µg/mL; fold change (FC) (Staphylococcus aureus [22]): 16; fold change (FC) (Staphylococcus aureus [23]): 4; fold change (FC) (Staphylococcus aureus [24]): 1; fold change (FC) (Staphylococcus aureus [25]): 1; MIC (Staphylococcus aureus [26]): 8 µg/mL; MIC (Staphylococcus aureus [27]): 32 µg/mL; MIC (Staphylococcus aureus [28]): 128 µg/mL; MIC (Staphylococcus aureus [29]): 128 µg/mL; fold change (FC) (Staphylococcus aureus [30]): 2; fold change (FC) (Staphylococcus aureus [31]): 1; MIC (Staphylococcus aureus [32]): 64 µg/mL
Brc1cccc2[nH]c3ccccc3c12	–	–	100 µM (≈ 24.6 µg/mL)	–	–	–	–	–	–	–	–	–	–	–	–	–	–	–	–	–	fold change (FC) (Staphylococcus aureus [33]): 2
Brc1cccc2c1[nH]c1ccccc12	512	1	> 200 µM	16 µg/mL	1	8 µg/mL	1020 µg/mL	1	16 µg/mL	2	4 µg/mL	256 µg/mL	256 µg/mL	1	4 µg/mL	4	4	1020 µg/mL	16 µg/mL	16 µg/mL	fold change (FC) (Staphylococcus aureus [33]): 2; MIC (Staphylococcus aureus [21]): 512 µg/mL; fold change (FC) (Staphylococcus aureus [22]): 64; fold change (FC) (Staphylococcus aureus [23]): 8; fold change (FC) (Staphylococcus aureus [24]): 2; fold change (FC) (Staphylococcus aureus [25]): 2; MIC (Staphylococcus aureus [26]): 4 µg/mL; MIC (Staphylococcus aureus [27]): 8 µg/mL; MIC (Staphylococcus aureus [28]): 0.5 µg/mL; MIC (Staphylococcus aureus [29]): 64 µg/mL; fold change (FC) (Staphylococcus aureus [30]): 4; fold change (FC) (Staphylococcus aureus [31]): 1; MIC (Staphylococcus aureus [32]): 16 µg/mL
